Measurements reported in ChEMBL document CHEMBL3632537, “Chalcones from Angelica keiskei: Evaluation of Their Heat Shock Protein Inducing Activities” (J Nat Prod, 2015).
Activity calls are given as the source filed them. No cut-off for these calls is given here.

Key:
NCI-H460 = assay: Induction of hsp25 promoter activity in human NCI-H460 cells at 10 uM measured at 5 hrs by luciferase reporter gene assay relative to control; type: functional
Method in brief: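 NCI-H460 human lung cancer cells carrying a luciferase reporter driven by the murine hsp25 promoter. Cells were plated at 1 × 10⁵ per well, grown 24 h, then exposed to 10 μM compound and harvested 5 h later. Lysate luciferase was normalized to β-galactosidase and expressed as fold induction over untreated control. Values are mean ± SD of three independent experiments.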

[1] = Cytotoxicity against human L-132 cells assessed as cell viability at 1 to 8 uM after 12 hrs by MTT assay; type: cell-based; conditions: l132, 12 h
Method in brief: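 L132 human lung fibroblasts exposed 12 h to 1, 2, 4 or 8 μM; medium swapped for MTT 0.5 mg/mL in PBS, 3 h at 37 °C, formazan dissolved in DMSO, absorbance at 540 nm converted to cell number via calibration curve; viability as ratio to DMSO no-treatment control; mean ± SD of three independent experiments, Student's t test vs untreated.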

L132 (Homo sapiens) [2] = assay: Upregulation of HSP70 mRNA expression in human L132 cells at 2 uM measured at 3 hrs by RT-PCR analysis relative to control
L132 (Homo sapiens) [3] = assay: Upregulation of HSP27 mRNA expression in human L132 cells at 2 uM measured at 3 hrs by RT-PCR analysis relative to control
L132 (Homo sapiens) [4] = assay: Upregulation of HSF1 protein expression in human L132 cells at 2 uM measured at 6 hrs by Western blot analysis relative to control
L132 (Homo sapiens) [5] = assay: Upregulation of HSP70 protein expression in human L132 cells at 2 uM measured at 6 hrs by Western blot analysis relative to control
L132 (Homo sapiens) [6] = assay: Upregulation of HSP27 protein expression in human L132 cells at 2 uM measured at 6 hrs by Western blot analysis relative to control
L132 (Homo sapiens) [7] = assay: Upregulation of HSF1 mRNA expression in human L132 cells by RT-PCR analysis
L132 (Homo sapiens) [8] = assay: Upregulation of HSP70 mRNA expression in human L132 cells by RT-PCR analysis
L132 (Homo sapiens) [9] = assay: Upregulation of HSP27 mRNA expression in human L132 cells by RT-PCR analysis
L132 (Homo sapiens) [10] = assay: Upregulation of HSF1 protein expression in human L132 cells by Western blot analysis
L132 (Homo sapiens) [11] = assay: Upregulation of HSP70 protein expression in human L132 cells by Western blot analysis
L132 (Homo sapiens) [12] = assay: Upregulation of HSP27 protein expression in human L132 cells by Western blot analysis

Row | SMILES | fold change (FC) (NCI-H460) | Activity [1] | fold change (FC) (L132 (Homo sapiens) [2]) | fold change (FC) (L132 (Homo sapiens) [3]) | fold change (FC) (L132 (Homo sapiens) [4]) | fold change (FC) (L132 (Homo sapiens) [5]) | fold change (FC) (L132 (Homo sapiens) [6]) | Activity (L132 (Homo sapiens) [7]) | Activity (L132 (Homo sapiens) [8]) | Activity (L132 (Homo sapiens) [9]) | Activity (L132 (Homo sapiens) [10]) | Activity (L132 (Homo sapiens) [11]) | Activity (L132 (Homo sapiens) [12])
1 | C=C(CCC=C(C)C)C(O)Cc1c(O)ccc(C(=O)/C=C/c2ccc(O)cc2)c1O (racemic) | 29.2 | Non-toxic | 5 | 1.5 | 4.3 | 1.5 | 4.6 |  |  |  |  |  | 
2 | CC1=C(O)C(=O)C=C2C1=CC=C1[C@@]2(C)CC[C@@]2(C)[C@@H]3C[C@](C)(C(=O)O)CC[C@]3(C)CC[C@]12C [CELASTROL] |  | Toxic |  |  |  |  |  |  |  |  |  |  | 
3 | COC(C)(C)/C=C/C/C(C)=C/Cc1c(O)ccc(C(=O)/C=C/c2ccc(O)cc2)c1O | 21.9 |  |  |  |  |  |  | inactive | inactive | inactive | inactive | inactive | inactive
